Laboratory results reported in ChEMBL document CHEMBL2375300, “New potent calcimimetics: II. Discovery of benzothiazole trisubstituted ureas” (Bioorg Med Chem Lett, 2013).
Active and inactive are the calls of the source. The calls are words filed in the database; no cut-off is given here.

Tests used:
[1] = molecular target: T1, Extracellular calcium-sensing receptor (Homo sapiens, UniProt P41180); assay: Positive allosteric modulation of human CaSR expressed in CHO cells assessed as increase in intracellular calcium level after 5 hrs by luciferase reporter gene assay; type: functional, cell-based
T1 sequence (P41180 whole entry): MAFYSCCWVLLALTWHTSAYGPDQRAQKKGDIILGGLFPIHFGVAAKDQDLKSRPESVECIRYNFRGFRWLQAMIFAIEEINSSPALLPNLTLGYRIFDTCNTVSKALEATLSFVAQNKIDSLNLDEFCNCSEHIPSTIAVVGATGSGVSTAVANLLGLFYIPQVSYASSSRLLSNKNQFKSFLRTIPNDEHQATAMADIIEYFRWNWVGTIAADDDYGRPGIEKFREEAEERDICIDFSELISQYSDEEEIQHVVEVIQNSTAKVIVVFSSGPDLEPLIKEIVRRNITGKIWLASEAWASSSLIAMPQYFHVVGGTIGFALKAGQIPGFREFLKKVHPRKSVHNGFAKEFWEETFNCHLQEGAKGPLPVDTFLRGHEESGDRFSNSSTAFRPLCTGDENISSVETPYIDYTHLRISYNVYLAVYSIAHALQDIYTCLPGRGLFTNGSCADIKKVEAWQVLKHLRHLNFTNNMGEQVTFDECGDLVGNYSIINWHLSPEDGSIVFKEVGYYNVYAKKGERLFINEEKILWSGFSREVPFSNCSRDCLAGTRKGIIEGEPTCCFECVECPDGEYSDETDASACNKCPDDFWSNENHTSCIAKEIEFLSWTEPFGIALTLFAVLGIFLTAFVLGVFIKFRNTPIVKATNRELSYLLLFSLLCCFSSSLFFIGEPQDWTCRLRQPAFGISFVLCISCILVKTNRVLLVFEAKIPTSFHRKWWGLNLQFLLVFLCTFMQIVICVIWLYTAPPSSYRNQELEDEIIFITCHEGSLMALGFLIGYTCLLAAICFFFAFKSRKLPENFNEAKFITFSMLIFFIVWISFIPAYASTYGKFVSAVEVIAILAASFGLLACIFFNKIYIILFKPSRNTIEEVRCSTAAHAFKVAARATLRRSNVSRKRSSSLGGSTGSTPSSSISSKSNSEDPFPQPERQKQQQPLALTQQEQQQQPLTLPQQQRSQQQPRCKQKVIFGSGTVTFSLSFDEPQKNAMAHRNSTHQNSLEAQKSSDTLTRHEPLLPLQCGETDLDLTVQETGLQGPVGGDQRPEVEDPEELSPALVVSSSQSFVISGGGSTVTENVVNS
Summary of the method: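 CHO cells stably transfected with human CaSR and a luciferase reporter (clone ET8-5-5) were seeded at 50K/well, grown 24 h, then serum-starved overnight. Cells were exposed for 5 h at 37 °C to compound dilutions crossed with a CaCl2 range, in HEPES pH 7.4 buffer with 0.3 mM CaCl2 baseline. Luminescence was read. EC50 was taken at 2 mM calcium, n ≥ 1.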

[2] = Volume of distribution in Sprague-Dawley rat chronic renal failure model at 0.3 mg/kg, iv; type: ADME, organism-based; set-up: dose 0.3 mg/kg, route intravenous; conditions: in vivo
Summary of the method: (§1)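 Single intravenous dose of 0.3 mg/kg given to chronic renal failure rats. AUC, Cmax, clearance, volume of distribution and half-life were derived from the plasma exposure.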

[3] = Half life in Sprague-Dawley rat chronic renal failure model at 0.3 mg/kg, iv; type: ADME, organism-based; set-up: dose 0.3 mg/kg, route intravenous; conditions: in vivo; summary of the method: as §1
[4] = tested on: Rattus norvegicus; assay: Antihyperparathyroidism activity in Sprague-Dawley rat chronic renal failure model assessed as decrease in serum PTH level at 10 mg/kg, po after 2 hrs relative to vehicle-treated control; type: functional; set-up: scale not given: the % may be the effect or the level left
Summary of the method: (§2)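 One week later each received one oral gavage of 10 mg/kg in 0.5% methylcellulose (5 mL/kg), or vehicle alone. Rats were fasted 24 h before decapitation at 2, 6 or 24 h. Serum PTH was measured by rat IRMA, and Ca and P by chemistry analyzer. n = 9–12, ANOVA/t-test against CRF vehicle.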

[5] = tested on: Rattus norvegicus; assay: Toxicity in Sprague-Dawley rat chronic renal failure model assessed as decrease in serum calcium level at 10 mg/kg, po after 24 hrs; type: organism-based; set-up: dose 10 mg/kg, route oral; conditions: in vivo; summary of the method: as §2
[6] = tested on: Rattus norvegicus; assay: Antihyperparathyroidism activity in Sprague-Dawley rat chronic renal failure model assessed as decrease in serum PTH level at 10 mg/kg, po after 24 hrs relative to vehicle-treated control; type: functional; set-up: scale not given: the % may be the effect or the level left; summary of the method: as §2
[7] = Metabolic stability in serum (unknown origin) at pH 2 to 12; type: ADME
[8] = tested on: Rattus norvegicus; assay: Antihyperparathyroidism activity in Sprague-Dawley rat chronic renal failure model assessed as decrease in serum PTH level at 10 mg/kg, po after 6 hrs relative to vehicle-treated control; type: functional; set-up: scale not given: the % may be the effect or the level left; summary of the method: as §2
[9] = Clearance in Sprague-Dawley rat chronic renal failure model at 0.3 mg/kg, iv; type: ADME, organism-based; set-up: dose 0.3 mg/kg, route intravenous; conditions: in vivo; summary of the method: as §1
[10] = tested on: Rattus norvegicus; assay: Toxicity in Sprague-Dawley rat chronic renal failure model assessed as aortic calcification at 10 to 30 mg/kg/day, po administered for 2 months measured 24 hrs post last dose by histological analysis; type: organism-based, Aorta; set-up: route oral; conditions: in vivo
Summary of the method: (§3)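 After an untreated interval, they were gavaged once daily with the dihydrochloride salt in 0.5% methylcellulose, or with vehicle at 5 mL/kg. Mortality and side effects were monitored during treatment. Rats were fasted 24 h, then decapitated, and the aorta was examined histologically for calcification.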

[11] = tested on: Rattus norvegicus; assay: Toxicity in Sprague-Dawley rat chronic renal failure model assessed as side effects at 10 to 30 mg/kg/day, po administered for 2 months measured 24 hrs post last dose; type: organism-based; set-up: route oral; conditions: in vivo; summary of the method: as §3
[12] = Aqueous solubility of the compound at pH 2; type: physicochemical
Summary of the method: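 Aqueous solubility measured at pH 2.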

[13] = AUC in Sprague-Dawley rat chronic renal failure model at 0.3 mg/kg, iv; type: ADME, organism-based; set-up: dose 0.3 mg/kg, route intravenous; conditions: in vivo; summary of the method: as §1
[14] = tested on: Rattus norvegicus; assay: Antihyperparathyroidism activity in Sprague-Dawley rat chronic renal failure model assessed as […] at 10 mg/kg/day, po administered for 2 months measured 24 hrs post last dose relative to vehicle-treated control; type: functional
Summary of the method: (§4)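 Male Sprague–Dawley rats with 5/6 nephrectomy were dosed orally once daily at 10 or 30 mg/kg/day in 0.5% methylcellulose (5 mL/kg), or given vehicle. Dosing ran about 2 months, starting after a post-surgery untreated period. Rats were fasted and killed by decapitation 24 h after the last dose. Serum PTH was measured by rat IRMA and Ca by chemistry analyzer. n = 6–10, compared with CRF vehicle.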

[15] = tested on: Rattus norvegicus; assay: Antihyperparathyroidism activity in Sprague-Dawley rat chronic renal failure model assessed as […] at 30 mg/kg/day, po administered for 2 months measured 24 hrs post last dose relative to vehicle-treated control; type: functional; summary of the method: as §4
[16] = tested on: Rattus norvegicus; assay: Toxicity in Sprague-Dawley rat chronic renal failure model assessed as decrease in serum calcium level at 10 mg/kg/day, po administered for 2 months measured 24 hrs post last dose (reference value: 4%); type: organism-based; set-up: route oral; scale not given: the % may be the effect or the level left; conditions: in vivo, 30 mg/kg, in the assay text read “at 30 mg/kg/day” for “at 10 mg/kg/day”; summary of the method: as §4
[17] = Cmax in Sprague-Dawley rat chronic renal failure model at 0.3 mg/kg, iv; type: ADME, organism-based; set-up: dose 0.3 mg/kg, route intravenous; conditions: in vivo; summary of the method: as §1
[18] = tested on: Rattus norvegicus; assay: Clearance in Sprague-Dawley rat at 0.3 mg/kg, iv; type: ADME, organism-based; set-up: dose 0.3 mg/kg, route intravenous; conditions: in vivo
[19] = tested on: Rattus norvegicus; assay: Toxicity in Sprague-Dawley rat chronic renal failure model assessed as mortality at 10 to 30 mg/kg/day, po administered for 2 months measured 24 hrs post last dose; type: organism-based; set-up: route oral; conditions: in vivo; summary of the method: as §3
[20] = Metabolic stability in intestinal fluid (unknown origin) at pH 2 to 12; type: ADME; conditions: simulated gi fluid
[21] = tested on: Rattus norvegicus; assay: Toxicity in Sprague-Dawley rat chronic renal failure model assessed as decrease in serum calcium level at 10 mg/kg/day, po administered for 2 months measured 24 hrs post last dose relative to vehicle-treated control; type: organism-based; set-up: route oral; conditions: in vivo; summary of the method: as §4
[22] = tested on: Rattus norvegicus; assay: Antihyperparathyroidism activity in Sprague-Dawley rat chronic renal failure model assessed as increase in serum phosphorus level at 10 mg/kg, po after 24 hrs; type: functional, organism-based; set-up: dose 10 mg/kg; summary of the method: as §2
[23] = molecular target: T2, Extracellular calcium-sensing receptor (Homo sapiens) (UniProt P41180); assay: Ratio of R-568 EC50 to compound EC50 for positive allosteric modulation of human CaSR
T2 sequence (whole entry): T1 sequence (P41180 whole entry)

[24] = molecular target: Voltage-gated inwardly rectifying potassium channel KCNH2 (Homo sapiens, UniProt Q12809); assay: Inhibition of human ERG at 10 uM
Chain of Voltage-gated inwardly rectifying potassium channel KCNH2 (Q12809 whole entry): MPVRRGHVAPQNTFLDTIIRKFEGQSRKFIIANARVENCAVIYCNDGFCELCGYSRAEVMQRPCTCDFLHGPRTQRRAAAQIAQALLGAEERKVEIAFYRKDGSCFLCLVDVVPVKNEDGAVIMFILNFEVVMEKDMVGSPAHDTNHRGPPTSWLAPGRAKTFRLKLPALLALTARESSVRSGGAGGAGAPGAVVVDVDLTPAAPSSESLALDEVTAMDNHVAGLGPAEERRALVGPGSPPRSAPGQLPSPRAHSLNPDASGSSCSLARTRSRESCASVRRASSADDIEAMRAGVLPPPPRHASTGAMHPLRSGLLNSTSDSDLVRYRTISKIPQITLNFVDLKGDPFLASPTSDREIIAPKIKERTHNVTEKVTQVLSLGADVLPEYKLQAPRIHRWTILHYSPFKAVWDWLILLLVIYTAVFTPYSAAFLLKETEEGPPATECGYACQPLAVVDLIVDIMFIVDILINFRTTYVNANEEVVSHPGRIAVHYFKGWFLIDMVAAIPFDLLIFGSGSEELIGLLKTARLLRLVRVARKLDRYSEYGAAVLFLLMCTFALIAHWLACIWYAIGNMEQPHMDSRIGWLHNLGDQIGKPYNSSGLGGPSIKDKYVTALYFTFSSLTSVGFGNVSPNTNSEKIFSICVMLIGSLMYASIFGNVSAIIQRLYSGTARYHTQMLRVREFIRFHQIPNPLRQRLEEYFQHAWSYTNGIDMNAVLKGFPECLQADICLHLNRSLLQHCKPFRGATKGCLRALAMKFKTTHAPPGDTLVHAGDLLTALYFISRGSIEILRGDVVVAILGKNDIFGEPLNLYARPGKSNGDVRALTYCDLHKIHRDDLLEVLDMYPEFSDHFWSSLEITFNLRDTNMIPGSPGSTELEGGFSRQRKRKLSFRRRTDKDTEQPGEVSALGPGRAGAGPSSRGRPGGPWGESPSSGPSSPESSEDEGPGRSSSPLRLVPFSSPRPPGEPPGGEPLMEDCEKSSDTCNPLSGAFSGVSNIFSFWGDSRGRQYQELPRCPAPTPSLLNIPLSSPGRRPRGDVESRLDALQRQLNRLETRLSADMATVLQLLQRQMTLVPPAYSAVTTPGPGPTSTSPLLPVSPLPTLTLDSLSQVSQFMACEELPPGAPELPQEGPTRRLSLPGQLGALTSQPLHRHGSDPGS

[25] = tested on: Salmonella typhimurium; assay: Genotoxicity in Salmonella typhimurium at 10 uM by Ames test; type: toxicity, organism-based; conditions: salmonella enterica subsp. enterica serovar typhimurium

| SMILES | EC50 [1] [nM] | also measured |
| --- | --- | --- |
| COc1ccc2nc(NC(=O)N(CCC(c3ccccc3)c3ccccc3)CCN3CCOCC3)sc2c1 | 40 |  |
| O=C(Nc1nc2ccccc2[nH]1)N(CCC(c1ccccc1)c1ccccc1)CCN1CCOCC1 | 60 |  |
| Cl.Cl.O=C(Nc1nc2ccccc2s1)N(CCC(c1ccccc1)c1ccccc1)CCN1CCOCC1 |  | Vd [2]: 5.17 L/kg; half-life [3]: 6.73 h; Activity [4]: 95%; Activity [5]: Non-toxic; Activity [6]: -49%; Stability [7]: Stable; Activity [8]: -75%; clearance [9]: 30.8 mL/min/kg; Activity [10]: Non-toxic; Activity [11]: Non-toxic; solubility [12]: 300 µg/mL; AUC [13]: 162 ng·h/mL; Activity [14]: -76%; Activity [15]: -88%; Activity [16]: 9%; Cmax [17]: 546 ng/mL; clearance [18]: 82.7 mL/min/kg; Activity [19]: Non-toxic; Stability [20]: Stable; Activity [21]: Non-toxic |
| O=C(Nc1nccc(-c2nccs2)n1)N(CCC(c1ccccc1)c1ccccc1)CCN1CCOCC1 | 200 |  |
| O=C(Nc1nccs1)N(CCC(c1ccccc1)c1ccccc1)CCN1CCOCC1 | 300 |  |
| COC(=O)c1sccc1NC(=O)N(CCC(c1ccccc1)c1ccccc1)CCN1CCOCC1 | 400 |  |
| CS(=O)(=O)Nc1ccc2sc(NC(=O)N(CCC(c3ccccc3)c3ccccc3)CCN3CCOCC3)nc2c1 | 30 |  |
| O=C(Nc1nc2ccccc2n1Cc1ccccc1)N(CCC(c1ccccc1)c1ccccc1)CCN1CCOCC1 | 300 |  |
| CCOc1ccc2nc(NC(=O)N(CCC(c3ccccc3)c3ccccc3)CCN3CCOCC3)sc2c1 | 1000 |  |
| O=C(Nc1cccnc1)N(CCC(c1ccccc1)c1ccccc1)CCN1CCOCC1 | 1000 |  |
| O=C(Nc1nc2ccccc2s1)N(CCC(c1ccccc1)c1ccccc1)CCN1CCOCC1 [listing 1 of 2 here] |  | Activity [22]: Active; Ratio EC50 [23]: 4 |
| O=C(Nc1cnccn1)N(CCC(c1ccccc1)c1ccccc1)CCN1CCOCC1 | 450 |  |
| Cn1c(NC(=O)N(CCC(c2ccccc2)c2ccccc2)CCN2CCOCC2)nc2ccccc21 | 150 |  |
| O=C(Nc1nc2cc(Cl)ccc2o1)N(CCC(c1ccccc1)c1ccccc1)CCN1CCOCC1 | 80 |  |
| O=C(Nc1nc2c(Cl)cccc2s1)N(CCC(c1ccccc1)c1ccccc1)CCN1CCOCC1 | 20 |  |
| O=C(Nc1nc2ccc(OC(F)(F)F)cc2s1)N(CCC(c1ccccc1)c1ccccc1)CCN1CCOCC1 | 90 |  |

| SMILES | EC50 [1] [nM] | also measured |
| --- | --- | --- |
| O=C(Nc1nc2ccc(CO)cc2s1)N(CCC(c1ccccc1)c1ccccc1)CCN1CCOCC1 | 80 |  |
| Cc1cc(C)nc(NC(=O)N(CCC(c2ccccc2)c2ccccc2)CCN2CCOCC2)c1 | 80 |  |
| COc1cccc2sc(NC(=O)N(CCC(c3ccccc3)c3ccccc3)CCN3CCOCC3)nc12 | 30 |  |
| O=C(Nc1nc2ccccc2s1)N(CCC(c1ccccc1)c1ccccc1)CCN1CCOCC1 [listing 2 of 2 here] | 20 | inhibition (INH) [24]: Active; Activity [25]: Non-toxic |
| CCOC(=O)c1ccc2nc(NC(=O)N(CCC(c3ccccc3)c3ccccc3)CCN3CCOCC3)sc2c1 | 200 |  |
| O=C(Nc1nc2ccc(Cl)cc2s1)N(CCC(c1ccccc1)c1ccccc1)CCN1CCOCC1 | 60 |  |
| COc1cc(C)nc(NC(=O)N(CCC(c2ccccc2)c2ccccc2)CCN2CCOCC2)n1 | 400 |  |
| CS(=O)(=O)Nc1ccc2nc(NC(=O)N(CCC(c3ccccc3)c3ccccc3)CCN3CCOCC3)sc2c1 | 30 |  |
| CN(C)CCNC(=O)c1ccc2nc(NC(=O)N(CCC(c3ccccc3)c3ccccc3)CCN3CCOCC3)sc2c1 | 200 |  |
| O=C(O)c1ccc2nc(NC(=O)N(CCC(c3ccccc3)c3ccccc3)CCN3CCOCC3)sc2c1 | 100 |  |
| CS(=O)(=O)c1ccc2nc(NC(=O)N(CCC(c3ccccc3)c3ccccc3)CCN3CCOCC3)sc2c1 | 80 |  |
| Cc1cc(NC(=O)N(CCC(c2ccccc2)c2ccccc2)CCN2CCOCC2)no1 | 200 |  |
| Cc1ccc2nc(NC(=O)N(CCC(c3ccccc3)c3ccccc3)CCN3CCOCC3)sc2c1 | 30 |  |
| Cc1cccc2sc(NC(=O)N(CCC(c3ccccc3)c3ccccc3)CCN3CCOCC3)nc12 | 600 |  |
| Cc1noc(NC(=O)N(CCC(c2ccccc2)c2ccccc2)CCN2CCOCC2)c1C | 1700 |  |
| O=C(Nc1nc2ccc(F)cc2s1)N(CCC(c1ccccc1)c1ccccc1)CCN1CCOCC1 | 200 |  |
